According to the EternaBench riboswitch data:

System: MS2 coat protein
Assay: apparent Kd, MS2 coat protein; higher = weaker binding; RNA-MaP array
Procedure, shortened: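 Apparent Kd is the median of per-cluster binding-curve fits for designed RNAs transcribed from sequenced DNA templates on an Illumina sequencing chip. The RNAs were incubated at room temperature with fluorescently labeled MS2 coat protein at 1.5 nM to 3 μM, with or without input ligand, and designs measured on fewer than 10 clusters were excluded.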

[1] = designed as: ON switch for theophylline, no ligand
[2] = ligand present: theophylline, designed as: ON switch for theophylline
[3] = designed as: OFF switch for flavin mononucleotide, no ligand
[4] = ligand present: flavin mononucleotide, designed as: OFF switch for flavin mononucleotide
[5] = designed as: ON switch for flavin mononucleotide, no ligand
[6] = ligand present: flavin mononucleotide, designed as: ON switch for flavin mononucleotide
[7] = designed as: ON switch for tryptophan, no ligand
[8] = ligand present: tryptophan, designed as: ON switch for tryptophan

Sequence | apparent Kd [3] | apparent Kd [4] | apparent Kd [5] | apparent Kd [6] | further results
CCGUCACAUGAGGAUCACCCAUGUGGUGAUACCAGCAGUCGACCCUGCCCUUGGCAGCACAUUAUCAUAAAAGCAAUCAGCAACG |  |  |  |  | apparent Kd [1]: 156 nM; apparent Kd [2]: 149 nM
CUCGCAAAUGGAGGAUAUGCCGAGAUCCCUAUCCUCAGGACCUCCACAUGAGGAUCACCCAUGUUGCAGAAGGCCAGUGUGAAG | 14.4 nM | 12.2 nM |  |  | 
GGUUGACAUGAGGAUCACCCAUGUGAGGAUAUAACAAGUGGGAGCUCUCCAUGAAAAGUUAGAAGGCACUUGGU | 61.8 nM | 52.9 nM |  |  | 
GCAAUAACAGCAGGAUAUCGUCUCACAUGAGGAUCACCCAUGUUACUAAGUGGCUACUAGGAUUACGAGAAGGGCUGUCCACGC | 10.7 nM | 7.78 nM |  |  | 
AUUUCUUCGGUCAGGAUAUCUAGUGUAACGCGGUCAGAGAAGGGACAUGAGGAUCACCCAUGUGUGACUCUCUG | 5.77 nM | 5.9 nM |  |  | 
UACAUGAGGAUCACCCAUGUCAAACCGUUCUAGGACUAGGUAAGAAGGGUCAUCCUACAAUGUUGACAGGAUAUUACGUAGCUG |  |  | 348 nM | 71.3 nM | 
UUAUUGGUAGGAUAUACAUGAGGAUCACCCAUGUGUCACGCAAAUUAGUAUGUCAAAUGUAGAAGGACCAAAUA | 20.5 nM | 30.2 nM |  |  | 
GUAUGGGCUGUAAGGAUAUCUAAGCCGGUUGUGGCAGAGAAGGUACAUGAGGAUCACCCAUGUGGACUUGGGUC | 13.9 nM | 15.7 nM |  |  | 
ACGAAAUCUUAAACUUACGCACAUGAGGAUCACCCAUGUCACUAGGAUAUUAAAACAAAACAAUGUAAGAAGGAGUGAGAAAAG |  |  | 13.6 nM | 11.8 nM | 
CGAAUCAACCGGCAGGAUAUGAAAACUAAAACAUGAGGAUCACCCAUGUCGGACAAGAACAUGAUACAGAAGGGCCACGUAACAAG |  |  | 95.5 nM | 26.3 nM | 
AGCUCACAUGAGGAUCACCCAUGUCAAUUGUCAUCCUAUUGUAGAAGGCCGACACUGAUAUUAACGGAGGAUAUACGAGACAAU |  |  | 15.2 nM | 7.85 nM | 
GGAAUCUUUCGAGGAUAUGUCCCACAAUAGUGCCUACCGGGUAACAUGAGGAUCACCCAUGUGAGACAGAAGGCGAGGUUUGGC | 9.86 nM | 38 nM |  |  | 
GAAAUCAGAGAGAAGGGUUUACAUCCGACAUGAGGAUCACCCAUGUAGUAAAACUACGACAACUAACAGGAUAUCACUGGCACC |  |  | 208 nM | 176 nM | 
UAGGGUCUGUCGCGACAUGAGGAUCACCCAUGUGCUUAGUCAAGAAGGGCGGACAUGCAAAACCCGCAGGAUAUUGUAUGCACU | 254 nM | 59.5 nM |  |  | 
GAACGGAGAGAAGGAUAUGGCAUAUUGCCUCACAUGAGGAUCACCCAUGUCAAGACAAAGCGAUCCCAGAAGGUCUCACAACAU |  |  | 60.1 nM | 26.8 nM | 
GCAGGUAAGUAGAAGGGUCGCACCAUACUGACGACAGGAUAUACUGUCCGAAACUCGUCAUUACAUGAGGAUCACCCAUGUUUA | 21.2 nM | 11.1 nM |  |  | 
CGAAAACAUGAGGAUCACCCAUGUUAGGAUAUGAGGAUGGUAUAGUAUACGGUGUAGAUCAGAAGGAACGGUGG | 11.4 nM | 11.6 nM |  |  | 
UCCUACAAAGUCAGGAUAUUCGCACAGUCACGAGGGAAGAAGGGACAUGAGGAUCACCCAUGUAUUUACGCGUA | 20.4 nM | 27.2 nM |  |  | 
UAUCGCGCGGCGGCCGCCACUAAUGGCAGAUCUGUCGACUAACAUGAGGAUCACCCAUGUCUAACUAGGACCGGGCCCAAGUUGU |  |  |  |  | apparent Kd [7]: 47.5 nM; apparent Kd [8]: 40.2 nM
UCUAUGCUAACAGGAUAUCGCGGCACGAUGCUUCGAGAAGGGUUAACAUGAGGAUCACCCAUGUGUGUCCUACGGAGACCGCGC | 9.01 nM | 11.8 nM |  |  | 
UAGGAUAACACAGGAUAUACCCUUGUCGUCGGUUCUAAAUUACAUGAGGAUCACCCAUGUCUAAGGUAGAAGGGUGUUUGCGGU | 31.6 nM | 29.6 nM |  |  | 
CAAUGAACAUGAGGAUCACCCAUGUAGUAAUGCGAGAAAACGAAGGAUAUAGCGAUACUACAUAGCAAGAAGGUCGCAAACAUA |  |  | 40.4 nM | 30.7 nM | 
GGUUCAUCGUCGGCCGCCACUCACAUGAGGUGGAGCUGUAAACAUGAGGAUCACCCAUGUUGUUAGAGGACCGGGACGUGACGGC |  |  |  |  | apparent Kd (designed as: OFF switch for tryptophan, no ligand): 33.8 nM; apparent Kd (ligand present: tryptophan, designed as: OFF switch for tryptophan): 36.7 nM
ACGGGACAUGAGGAUCACCCAUGUUAGGAUAUACGAACUUCGCCGAACGUGACCAAUUGUAGAAGGAACUUGGU | 17.2 nM | 14 nM |  |  | 
CGUCCCUAGCAGAAGGUUCUUUGGGCUGCAGUGAAAGGAUAUGCCAGCACAUGAGGAUCACCCAUGUCUGUCGGAUGCACCAGA |  |  | 63.9 nM | 47 nM | 
CCAGUGGGUGGAGGAUAUGAUGACAAACUGUGUUCAGAAGGCCACCUCAAGACACGAACAUGAGGAUCACCCAUGUCCCAACCU |  |  | 227 nM | 15.8 nM | 
AAAUAUAAUCAGAAGGGUUGCUAAACAUGAGGAUCACCCAUGUGAUAACGAUACGAGUAAAUCGAACAGGAUAUGAUGCAGGUU |  |  | 16.5 nM | 12 nM | 

Sequence | apparent Kd [3] | apparent Kd [4] | apparent Kd [5] | apparent Kd [6] | further results
AUGAUCGAACAGAAGGCACGGUGACAGUUAAAGUGAGGAUAUGUAGACAUGAGGAUCACCCAUGUUACUAUACACGGGUCUAUC | 15.1 nM | 45.9 nM |  |  | 
GUACACAUGAGGAUCACCCAUGUACUGGUACGAGGACCGGUACGGCCGCCACUCGCCGAGAUUCAUAACACAUCAGAAAGCUCAC |  |  |  |  | apparent Kd [7]: 17.6 nM; apparent Kd [8]: 15.6 nM
UGUAGCCGCGAGAAGGUAAGCUAAGGAUGUGGUAUCAACGACUACAUGAGGAUCACCCAUGUGCUUAAGGAUAUCGAGGUGGAG |  |  | 62.5 nM | 104 nM | 
AACAUUAGAGGAUAUAUCAUCUUUCACAUGAGGAUCACCCAUGUUCCUCAGUGUUAGUGUAUAGAAGGCUAAGACA | 279 nM | 26.9 nM |  |  | 
AAACAUACGUGAGGAUAUCCCGUUUGAGAGGCUAGUAUCAUCGAAACAUGAGGAUCACCCAUGUCGGAGAAGGCACUACAGGAG |  |  | 6.63 nM | 6.6 nM | 
AAGGAGUUAGGAUAUCCGUGCGUUGACAUGAGGAUCACCCAUGUGUUGAUAAACCUACUAGGAGAAGGAACGAUAC | 20.7 nM | 15.2 nM |  |  | 
AUGCACUCAGUCAGGAUAUGCAACUUAUAAUACAGGCAGAAGGGACAUGAGGAUCACCCAUGUGGCCGGUAAGA | 9.13 nM | 39.1 nM |  |  | 
AAGGGUCAACAGAAGGUUGUCGAACAUUGCGCCAAAGGAUAUGUCUACCGUUUAAGCGUUCGUCACAUGAGGAUCACCCAUGUU |  |  | 26.8 nM | 18.3 nM | 
GCUUAGAAACCUGAUACCAGUCAGCCCUAUGACAUGAGGAUCACCCAUGUGAUACUCACGGACCCUUGGCAGCAGGGUCGAUUAC |  |  |  |  | apparent Kd [1]: 695 nM; apparent Kd [2]: 429 nM
UAUCUACUAUGAGGAUAUCGACAAUGGAUGAACAUGAGGAUCACCCAUGUAACUCAUGGUCCCUUCGAGAAGGCAUGCUAUAAC | 55 nM | 59.5 nM |  |  | 
UGGAAGUAAGGAUAUCCGCGCGCGGGUUUUGCGCACGCACUGGAGAAGGUACAUGAGGAUCACCCAUGUUCGUC | 9.85 nM | 9.59 nM |  |  | 
UCGGGUAAGCAGAAGGCACUAGAUUCUCUUUCAGCGAUAUAACAUGAGGAUCACCCAUGUAGAGGUGAGGAUAUGCAGAAACGC |  |  | 169 nM | 83.9 nM | 
CAGAGACAUGAGGAUCACCCAUGUUGAGAUACCAGCUUGGUAUCGAGCCCUUGGCAGCUCGCCCAUCGUCUAUAUCAGCCUGAGC |  |  |  |  | apparent Kd [1]: 16.5 nM; apparent Kd [2]: 20.2 nM
AGUGGUGCAACUGAUACCAGAUUUAUACGAGACAUGAGGAUCACCCAUGUCGAAAGACAAAUCCCUUGGCAGCAGACACGAUCCC |  |  |  |  | apparent Kd [1]: 9.42 nM; apparent Kd [2]: 8.85 nM
GGGGGUUGGACAGGAUAUAGAGGUCUCGUGUGGAGAUGCACAACGACAUGAGGAUCACCCAUGUGCUAGAAGGGUCUGCGAUAG |  |  | 19.3 nM | 16.1 nM | 
GAAAGGGCAAAGAAGGAGGUCCGAGCUCGGCGCCUAGGAUAUUUCUUAACCACAUGAGGAUCACCCAUGUUGACUGUAGUGUGA | 31.5 nM | 29 nM |  |  | 
CAACGACAUGAGGAUCACCCAUGUGAGGAUAUCUACUUGAUCAGGUAACUGCUUCCGAAGAGAAGGCACGGUGA | 20.4 nM | 19.5 nM |  |  | 
CAAGUAGUGGCAUUAACAUGAGGAUCACCCAUGUUGUGCGUCAGAAGGGCUCUAAUGGAUAACCAGCAGGAUAUGAUUUUCAUC |  |  | 6.92 nM | 6.89 nM | 
UUUAGACCUCAACAUGAGGAUCACCCAUGUAAAUCUCUAUCGAGAAGGAAGGAAGGAACCUUGUCUUAGGAUAUCGACAAUUUC |  |  | 101 nM | 71.7 nM | 
GACGUGUCGCAGAAGGUGGCGAGGAUAGACAUGAGGAUCACCCAUGUGGGACGCGUUAGGUCUGCCAAGGAUAUGCGCAACUCU | 54.3 nM | 28.7 nM |  |  | 
CGUGCAUGCUAGUAGGAUAUCCCGCAUGAAACAUGAGGAUCACCCAUGUAGAAGAUCUAUGAUCGGGAGAAGGACUCGUGAGAAAC |  |  | 34.6 nM | 12.1 nM | 
AAACUUACAGGAUAUACAUGAGGAUCACCCAUGUAAACGAAACACCAGGUGAUAGUGGGUAGAAGGGAAUAAAC | 22.7 nM | 18.5 nM |  |  | 
ACGCACAUGAGGAUCACCCAUGUGAACCUACGAGGACCGGUACGGCCGCCACUCGCUGUUCCUACCGGCUUAAUUGUCACUGGGU |  |  |  |  | apparent Kd [7]: 36.5 nM; apparent Kd [8]: 35 nM
AUGCCUCCACUAGGAUAUUACAUCUACAUUUCCACUUUCAAACAGACAUGAGGAUCACCCAUGUGUAAGAAGGAGUGCCUAGAG |  | 8.45 nM |  |  | 
CUAACACAUGAGGAUCACCCAUGUUAGGAUAUCAGCUGCAGCGCUCGACUGCAAUUUAUGAGAAGGAACUGUGG | 17.5 nM | 24.2 nM |  |  | 
GUACAUAUAGAGAAGGGUGAGUAUAUCAGCCUCACAGGAUAUCUGAUGAGUGACAUGAGGAUCACCCAUGUGGUUGUCGGUAGG | 214 nM | 102 nM |  |  | 
AUUUUAAACAAGAAGGGCUUACGCAAGCUGAGAGCAGGAUAUUGACAUGAGGAUCACCCAUGUAUUAGACCAUAAGAUCCCAUU | 20.5 nM | 20.6 nM |  |  | 
